Source: ChEMBL document CHEMBL4619723, “New CDK8 inhibitors as potential anti-leukemic agents - Design, synthesis and biological evaluation” (Bioorg Med Chem, 2020)

Key:
[1] = target: NUAK family SNF1-like kinase 2 (Homo sapiens) (UniProt Q9H093); experiment: Inhibition of biotinylated ligand binding to wild-type human partial length SNARK (P22 to A333 residues) expressed in mammalian expression system at 50 nM measured after 1 hr by kinomescan assay relative to control
Method in brief: (§1)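 Competition binding: kinase was bound to streptavidin beads carrying a biotinylated ligand, with test compound at 50 nM, in 20% SeaBlock, 0.17x PBS, 0.05% Tween 20 and 6 mM DTT for 1 h at rt with shaking. After washing, kinase was eluted with 0.5 μM free ligand and quantified by qPCR. Result is POC relative to the DMSO (100%) and control-compound (0%) references.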

[2] = target: High affinity nerve growth factor receptor (Homo sapiens) (UniProt P04629); experiment: Inhibition of biotinylated ligand binding to wild-type human partial length TRKA (G475 to G790 residues) expressed in mammalian expression system at 50 nM measured after 1 hr by kinomescan assay relative to control; method in brief: as §1
Sequence of High affinity nerve growth factor receptor (Homo sapiens) (P04629 33-796 limits assumed): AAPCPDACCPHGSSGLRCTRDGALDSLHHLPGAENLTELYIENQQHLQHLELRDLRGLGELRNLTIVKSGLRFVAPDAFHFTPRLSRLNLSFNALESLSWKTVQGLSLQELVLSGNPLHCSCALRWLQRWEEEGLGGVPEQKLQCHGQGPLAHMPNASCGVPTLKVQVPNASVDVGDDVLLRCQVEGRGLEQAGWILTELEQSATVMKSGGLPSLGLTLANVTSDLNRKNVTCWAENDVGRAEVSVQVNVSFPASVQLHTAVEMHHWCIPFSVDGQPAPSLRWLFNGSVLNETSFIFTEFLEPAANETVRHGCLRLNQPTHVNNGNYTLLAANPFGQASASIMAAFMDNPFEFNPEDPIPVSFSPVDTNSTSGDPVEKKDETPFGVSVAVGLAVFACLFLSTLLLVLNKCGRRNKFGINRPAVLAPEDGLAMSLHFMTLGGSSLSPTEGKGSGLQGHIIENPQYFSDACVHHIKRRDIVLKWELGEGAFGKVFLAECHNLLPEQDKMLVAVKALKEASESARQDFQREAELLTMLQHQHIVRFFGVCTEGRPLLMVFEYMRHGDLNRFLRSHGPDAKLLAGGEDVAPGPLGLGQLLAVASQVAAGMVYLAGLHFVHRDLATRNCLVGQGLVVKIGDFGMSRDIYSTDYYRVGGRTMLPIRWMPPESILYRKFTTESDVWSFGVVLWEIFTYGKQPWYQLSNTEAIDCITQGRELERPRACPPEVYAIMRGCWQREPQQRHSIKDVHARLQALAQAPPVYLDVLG

[3] = target: Serine/threonine-protein kinase PLK4 (Homo sapiens) (UniProt O00444); experiment: Inhibition of biotinylated ligand binding to wild-type human partial length PLK4 (M1 to S273 residues) expressed in mammalian expression system at 50 nM measured after 1 hr by kinomescan assay relative to control; method in brief: as §1
Sequence of Serine/threonine-protein kinase PLK4 (Homo sapiens) (O00444 whole entry, the tested form may be a part): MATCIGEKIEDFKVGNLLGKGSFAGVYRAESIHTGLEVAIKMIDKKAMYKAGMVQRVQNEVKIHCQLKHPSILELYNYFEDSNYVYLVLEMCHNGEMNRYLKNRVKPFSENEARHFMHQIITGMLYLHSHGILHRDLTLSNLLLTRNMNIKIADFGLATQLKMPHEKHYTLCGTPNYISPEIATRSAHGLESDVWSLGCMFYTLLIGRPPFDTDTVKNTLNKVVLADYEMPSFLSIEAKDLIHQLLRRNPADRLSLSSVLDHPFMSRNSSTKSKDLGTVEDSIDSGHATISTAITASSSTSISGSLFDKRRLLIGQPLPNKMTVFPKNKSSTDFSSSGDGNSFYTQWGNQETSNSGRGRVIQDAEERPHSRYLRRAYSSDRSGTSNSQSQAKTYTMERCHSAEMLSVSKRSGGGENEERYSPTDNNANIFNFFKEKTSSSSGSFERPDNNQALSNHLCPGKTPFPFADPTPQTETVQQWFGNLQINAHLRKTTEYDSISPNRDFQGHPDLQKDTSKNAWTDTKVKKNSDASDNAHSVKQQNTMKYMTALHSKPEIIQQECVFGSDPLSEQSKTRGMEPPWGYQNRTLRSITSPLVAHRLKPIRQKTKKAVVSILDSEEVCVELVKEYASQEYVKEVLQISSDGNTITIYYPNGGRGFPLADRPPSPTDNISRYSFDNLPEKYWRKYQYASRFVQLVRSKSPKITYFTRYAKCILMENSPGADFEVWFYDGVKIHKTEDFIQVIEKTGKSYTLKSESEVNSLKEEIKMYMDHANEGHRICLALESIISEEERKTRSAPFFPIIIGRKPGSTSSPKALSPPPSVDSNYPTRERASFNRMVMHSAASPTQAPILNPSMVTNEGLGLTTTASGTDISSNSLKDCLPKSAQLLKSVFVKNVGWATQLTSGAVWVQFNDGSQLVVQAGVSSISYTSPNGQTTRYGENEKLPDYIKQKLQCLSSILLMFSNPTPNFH

[4] = target: cGMP-dependent protein kinase 2 (Homo sapiens) (UniProt Q13237); experiment: Inhibition of biotinylated ligand binding to wild-type human partial length PRKG2 (S422 to F762 residues) expressed in mammalian expression system at 50 nM measured after 1 hr by kinomescan assay relative to control; method in brief: as §1
[5] = target: Mitogen-activated protein kinase kinase kinase 2 (Homo sapiens) (UniProt Q9Y2U5); experiment: Inhibition of biotinylated ligand binding to wild-type human partial length MAP3K2 (S315 to H619 residues) expressed in mammalian expression system at 50 nM measured after 1 hr by kinomescan assay relative to control; method in brief: as §1
[6] = target: Activin receptor type-1 (Homo sapiens) (UniProt Q04771); experiment: Inhibition of biotinylated ligand binding to wild-type human ACVR1 (C188 to C509 residues) expressed in bacterial expression system at 50 nM measured after 1 hr by kinomescan assay relative to control
Sequence of Activin receptor type-1 (Homo sapiens) (Q04771 whole entry, the tested form may be a part): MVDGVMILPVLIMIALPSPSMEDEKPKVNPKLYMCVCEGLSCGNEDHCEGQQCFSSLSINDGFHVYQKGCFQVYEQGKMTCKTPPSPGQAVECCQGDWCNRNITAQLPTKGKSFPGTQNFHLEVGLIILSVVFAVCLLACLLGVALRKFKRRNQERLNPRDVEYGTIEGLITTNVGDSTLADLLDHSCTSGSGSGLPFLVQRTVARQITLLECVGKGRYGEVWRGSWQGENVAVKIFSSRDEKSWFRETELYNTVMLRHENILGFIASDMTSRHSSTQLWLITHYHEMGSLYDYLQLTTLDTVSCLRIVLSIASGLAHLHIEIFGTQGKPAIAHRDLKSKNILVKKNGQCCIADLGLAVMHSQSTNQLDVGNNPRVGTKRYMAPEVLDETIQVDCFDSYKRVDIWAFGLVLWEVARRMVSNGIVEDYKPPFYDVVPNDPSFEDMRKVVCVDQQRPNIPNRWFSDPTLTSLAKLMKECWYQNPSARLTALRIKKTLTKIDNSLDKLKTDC
Method in brief: (§2)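 Kinase-tagged T7 phage was grown in an E. coli BL21-derived host at 32 °C until lysis, and the lysate was clarified. Kinase was bound to streptavidin beads carrying a biotinylated ligand, with test compound at 50 nM (final DMSO), in binding buffer for 1 h at rt. Bound kinase was eluted and quantified by qPCR. Result is POC relative to the DMSO (100%) and control-compound (0%) references.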

[7] = target: Cyclin-dependent kinase 19 (Homo sapiens) (UniProt Q9BWU1); experiment: Inhibition of biotinylated ligand binding to wild-type human partial length CDK11 (M1 to N360 residues) expressed in bacterial expression system at 50 nM measured after 1 hr by kinomescan assay relative to control
Method in brief: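 T7 phage-tagged kinase lysates from E. coli BL21 were mixed with streptavidin beads carrying biotinylated ligand and 50 nM compound. Incubated 1 h at room temperature with shaking, washed, then eluted 30 min with 0.5 μM non-biotinylated ligand. Kinase was quantified by qPCR. POC = (test − positive)/(DMSO − positive) ×100, with a control compound as positive.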

[8] = target: Cyclin-dependent kinase 8 (Homo sapiens, UniProt P49336); experiment: Inhibition of biotinylated ligand binding to wild-type human partial length CDK8 (M1 to T360 residues) expressed in Escherichia coli BL21 measured after 1 hr by kinomescan assay
Sequence of Cyclin-dependent kinase 8 (P49336 whole entry, the tested form may be a part): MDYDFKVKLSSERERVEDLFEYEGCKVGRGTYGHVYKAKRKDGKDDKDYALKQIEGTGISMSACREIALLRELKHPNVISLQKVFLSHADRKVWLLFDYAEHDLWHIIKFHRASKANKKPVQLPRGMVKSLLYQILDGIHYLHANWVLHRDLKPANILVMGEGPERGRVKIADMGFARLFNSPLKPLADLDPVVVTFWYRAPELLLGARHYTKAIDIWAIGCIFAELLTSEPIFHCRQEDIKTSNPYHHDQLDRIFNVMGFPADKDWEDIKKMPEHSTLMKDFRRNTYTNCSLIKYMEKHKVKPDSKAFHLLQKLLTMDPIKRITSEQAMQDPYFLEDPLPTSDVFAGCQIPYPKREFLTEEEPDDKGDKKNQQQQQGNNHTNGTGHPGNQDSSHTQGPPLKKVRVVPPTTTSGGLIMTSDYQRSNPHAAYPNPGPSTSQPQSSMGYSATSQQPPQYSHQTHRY

[9] = target: BMP-2-inducible protein kinase (Homo sapiens) (UniProt Q9NSY1); experiment: Inhibition of biotinylated ligand binding to wild-type human partial length BIKE (S34 to N329 residues) expressed in bacterial expression system at 50 nM measured after 1 hr by kinomescan assay relative to control; method in brief: as §2
[10] = target: G protein-coupled receptor kinase 4 (Homo sapiens) (UniProt P32298); experiment: Inhibition of biotinylated ligand binding to wild-type human full length GRK4 (M1 to C578 residues) expressed in bacterial expression system at 50 nM measured after 1 hr by kinomescan assay relative to control; method in brief: as §2
[11] = target: Serine/threonine-protein kinase LATS1 (Homo sapiens) (UniProt O95835); experiment: Inhibition of biotinylated ligand binding to wild-type human partial length LATS1 (Q678 to V1130 residues) expressed in bacterial expression system at 50 nM measured after 1 hr by kinomescan assay relative to control; method in brief: as §2
Sequence of Serine/threonine-protein kinase LATS1 (Homo sapiens) (O95835 whole entry, the tested form may be a part): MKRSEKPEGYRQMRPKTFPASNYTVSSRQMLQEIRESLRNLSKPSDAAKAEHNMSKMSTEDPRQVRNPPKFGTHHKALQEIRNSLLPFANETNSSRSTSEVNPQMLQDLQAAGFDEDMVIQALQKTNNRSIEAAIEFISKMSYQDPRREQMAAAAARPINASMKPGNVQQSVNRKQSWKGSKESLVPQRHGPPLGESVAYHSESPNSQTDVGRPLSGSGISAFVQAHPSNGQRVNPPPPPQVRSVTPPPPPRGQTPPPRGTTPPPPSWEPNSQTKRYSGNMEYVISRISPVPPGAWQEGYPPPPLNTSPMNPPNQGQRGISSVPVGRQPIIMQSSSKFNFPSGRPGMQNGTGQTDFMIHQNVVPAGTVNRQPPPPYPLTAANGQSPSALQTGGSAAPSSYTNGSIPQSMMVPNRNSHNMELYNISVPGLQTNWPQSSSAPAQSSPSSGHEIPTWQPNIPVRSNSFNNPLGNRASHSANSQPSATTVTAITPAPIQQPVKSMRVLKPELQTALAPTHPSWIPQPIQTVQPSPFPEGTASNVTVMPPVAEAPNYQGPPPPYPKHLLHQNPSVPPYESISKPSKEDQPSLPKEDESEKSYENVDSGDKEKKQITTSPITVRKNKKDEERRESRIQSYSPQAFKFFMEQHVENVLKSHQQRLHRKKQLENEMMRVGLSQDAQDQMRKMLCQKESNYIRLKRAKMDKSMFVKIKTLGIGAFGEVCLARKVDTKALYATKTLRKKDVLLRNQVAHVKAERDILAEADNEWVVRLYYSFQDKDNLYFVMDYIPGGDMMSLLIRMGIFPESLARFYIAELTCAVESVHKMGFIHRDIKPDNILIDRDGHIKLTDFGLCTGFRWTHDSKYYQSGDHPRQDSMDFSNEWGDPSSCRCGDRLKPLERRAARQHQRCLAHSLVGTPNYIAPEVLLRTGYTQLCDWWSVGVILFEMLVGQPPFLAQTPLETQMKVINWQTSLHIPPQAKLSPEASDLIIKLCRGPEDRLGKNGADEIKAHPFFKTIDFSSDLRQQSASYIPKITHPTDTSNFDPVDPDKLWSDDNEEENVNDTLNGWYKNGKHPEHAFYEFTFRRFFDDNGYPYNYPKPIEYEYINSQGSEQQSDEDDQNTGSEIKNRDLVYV

[12] = target: SRSF protein kinase 3 (Homo sapiens) (UniProt Q9UPE1); experiment: Inhibition of biotinylated ligand binding to wild-type human partial length SRPK3 (P41 to P567 residues) expressed in bacterial expression system at 50 nM measured after 1 hr by kinomescan assay relative to control; method in brief: as §2
[13] = target: Serine/threonine-protein kinase 32A (Homo sapiens) (UniProt Q8WU08); experiment: Inhibition of biotinylated ligand binding to wild-type human full length YANK1 (M1 to L396 residues) expressed in mammalian expression system at 50 nM measured after 1 hr by kinomescan assay relative to control; method in brief: as §1
Sequence of Serine/threonine-protein kinase 32A (Homo sapiens) (Q8WU08 whole entry, the tested form may be a part): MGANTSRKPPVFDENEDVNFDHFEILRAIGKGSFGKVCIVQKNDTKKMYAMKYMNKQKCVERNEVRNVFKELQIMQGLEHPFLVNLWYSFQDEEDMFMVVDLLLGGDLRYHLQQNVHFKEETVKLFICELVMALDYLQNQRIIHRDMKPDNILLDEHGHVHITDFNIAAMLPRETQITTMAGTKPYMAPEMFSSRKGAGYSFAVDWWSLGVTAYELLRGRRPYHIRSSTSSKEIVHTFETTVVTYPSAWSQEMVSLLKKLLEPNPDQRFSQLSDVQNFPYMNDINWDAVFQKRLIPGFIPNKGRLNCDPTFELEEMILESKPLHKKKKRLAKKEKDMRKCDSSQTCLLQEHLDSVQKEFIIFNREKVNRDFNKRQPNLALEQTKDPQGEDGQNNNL

[14] = target: Dual specificity protein kinase CLK4 (Homo sapiens) (UniProt Q9HAZ1); experiment: Inhibition of biotinylated ligand binding to wild-type human partial length CLK4 (R135 to K481 residues) expressed in bacterial expression system at 50 nM measured after 1 hr by kinomescan assay relative to control; method in brief: as §2
[15] = target: Serine/threonine-protein kinase haspin (Homo sapiens) (UniProt Q8TF76); experiment: Inhibition of biotinylated ligand binding to wild-type human partial length HASPIN (I452 to K798 residues) expressed in mammalian expression system at 50 nM measured after 1 hr by kinomescan assay relative to control
[16] = target: Serine/threonine-protein kinase MAK (Homo sapiens) (UniProt P20794); experiment: Inhibition of biotinylated ligand binding to wild-type human partial length MAK (M1 to P314 residues) expressed in bacterial expression system at 50 nM measured after 1 hr by kinomescan assay relative to control
[17] = target: Mitogen-activated protein kinase 13 (Homo sapiens) (UniProt O15264); experiment: Inhibition of biotinylated ligand binding to wild-type human full length p38-delta (M1 to L365 residues) expressed in bacterial expression system at 50 nM measured after 1 hr by kinomescan assay relative to control; method in brief: as §2
[18] = target: cGMP-dependent protein kinase 1 (Homo sapiens) (UniProt Q13976); experiment: Inhibition of biotinylated ligand binding to wild-type human partial length PRKG1 (L339 to F686 residues) expressed in bacterial expression system at 50 nM measured after 1 hr by kinomescan assay relative to control; method in brief: as §2
Sequence of cGMP-dependent protein kinase 1 (Homo sapiens) (Q13976 whole entry, the tested form may be a part): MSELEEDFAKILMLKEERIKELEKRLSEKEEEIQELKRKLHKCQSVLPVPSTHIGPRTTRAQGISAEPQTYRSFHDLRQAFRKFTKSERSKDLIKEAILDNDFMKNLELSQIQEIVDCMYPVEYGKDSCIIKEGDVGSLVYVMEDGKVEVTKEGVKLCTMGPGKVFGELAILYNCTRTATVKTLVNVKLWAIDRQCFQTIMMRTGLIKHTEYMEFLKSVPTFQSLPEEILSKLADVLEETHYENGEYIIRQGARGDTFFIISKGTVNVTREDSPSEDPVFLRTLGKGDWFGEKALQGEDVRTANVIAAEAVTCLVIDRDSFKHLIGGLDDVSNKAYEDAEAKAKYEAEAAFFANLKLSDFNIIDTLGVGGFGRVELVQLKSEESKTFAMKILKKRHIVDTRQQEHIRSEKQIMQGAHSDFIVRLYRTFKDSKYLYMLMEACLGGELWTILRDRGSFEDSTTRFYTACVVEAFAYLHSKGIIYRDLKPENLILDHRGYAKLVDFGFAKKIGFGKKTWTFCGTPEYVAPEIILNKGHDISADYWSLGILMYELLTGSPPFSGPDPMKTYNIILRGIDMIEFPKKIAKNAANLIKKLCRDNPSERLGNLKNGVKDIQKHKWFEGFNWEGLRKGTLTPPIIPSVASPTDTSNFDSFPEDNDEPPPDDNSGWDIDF

[19] = Selectivity ratio of EC50 for rat NRK cells to EC50 for human MOLM13 cells; type: toxicity; conditions: NRK cells versus MOLM13 cells, read-out: Ratio EC50
[20] = Selectivity ratio of EC50 for rat H9c2 cells to EC50 for human MOLM13 cells; type: toxicity; conditions: H9c2 cells versus MOLM13 cells, read-out: Ratio EC50
[21] = Selectivity ratio of EC50 for rat H9c2 cells to EC50 for human MV4-11 cells; type: toxicity; conditions: H9c2 cells versus MV4-11 cells, read-out: Ratio EC50
OCI-AML-3 = experiment: cells; conditions: Homo sapiens, OCI-AML-3, 48 h

CN(C)[C@@H]1CC[C@@]2(C)[C@@H](CC[C@@H]3[C@@H]2CC[C@]2(C)C(c4cccc5cnccc45)=CC[C@@H]32)C1
> 80%: inhibition [1] | inhibition [2] | inhibition [3] | inhibition [4] | inhibition [5] | inhibition [6] | inhibition [7] | inhibition [9] | inhibition [10] | inhibition [11] | inhibition [12] | inhibition [13] | inhibition [14] | inhibition [15] | inhibition [16] | inhibition [17] | inhibition [18]
3 to 4: selectivity ratio [19] | selectivity ratio [20] | selectivity ratio [21]
4800 nM: EC50 (OCI-AML-3)
3.5 nM: Kd [8]
